From ChEMBL document CHEMBL1821604, “Anticancer activity and cDNA microarray studies of a (RS)-1,2,3,5-tetrahydro-4,1-benzoxazepine-3-yl]-6-chloro-9H-purine, and an acyclic (RS)-O,N-acetalic 6-chloro-7H-purine” (Eur J Med Chem, 2011)

Tests used:
Assay type in all cases: functional
HT-29 [1] = experiment: Down regulation of FLJ32871 gene expression in human HT-29 cells at IC50 after 48 hrs by cDNA microarray technique relative to control
Procedure, shortened: (§1)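 Cells (8 × 10⁶) were cultured in DMEM with 10% heat-inactivated FBS at 37 °C under 5% CO₂. They were exposed for 48 h to compound at its IC₅₀, with DMSO-treated parallel cultures as controls (final DMSO ≤0.1% v/v). Total RNA was isolated by trizol/chloroform phase separation, RNeasy column cleanup and on-column DNase, then quantified by OD260/OD280. Expression was profiled by cDNA microarray relative to control.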

HT-29 [2] = experiment: Down regulation of PGLYRP4 gene expression in human HT-29 cells at IC50 after 48 hrs by cDNA microarray technique relative to control
HT-29 [3] = experiment: Down regulation of MGC35130 gene expression in human HT-29 cells at IC50 after 48 hrs by cDNA microarray technique relative to control
MCF7 [4] = experiment: Down regulation of BDKRB1 gene expression in human MCF7 cells at IC50 after 48 hrs by cDNA microarray technique relative to control
Procedure, shortened: (§2)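 8 × 10⁶ cells exposed 48 h to compound at its IC50 concentration; total RNA isolated with trizol/chloroform and RNeasy columns including on-column DNase step; RNA quantified by OD 260/280; DMSO-treated cultures as control.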

HT-29 [5] = experiment: Down regulation of AK5 gene expression in human HT-29 cells at IC50 after 48 hrs by cDNA microarray technique relative to control; procedure, shortened: as §2
MCF7 [6] = experiment: Down regulation of CD72 gene expression in human MCF7 cells at IC50 after 48 hrs by cDNA microarray technique relative to control; procedure, shortened: as §2
HT-29 [7] = experiment: Down regulation of HAPLN3 gene expression in human HT-29 cells at IC50 after 48 hrs by cDNA microarray technique relative to control; procedure, shortened: as §1
HT-29 [8] = experiment: Down regulation of HTN1 gene expression in human HT-29 cells at IC50 after 48 hrs by cDNA microarray technique relative to control; procedure, shortened: as §1
MCF7 [9] = experiment: Down regulation of ATP1B4 gene expression in human MCF7 cells at IC50 after 48 hrs by cDNA microarray technique relative to control; procedure, shortened: as §2
MCF7 [10] = experiment: Down regulation of PARK2 gene expression in human MCF7 cells at IC50 after 48 hrs by cDNA microarray technique relative to control
MCF7 [11] = experiment: Upregulation of NRTN gene expression in human MCF7 cells at IC50 after 48 hrs by cDNA microarray technique relative to control
MCF7 [12] = experiment: Down regulation of PGLYRP4 gene expression in human MCF7 cells at IC50 after 48 hrs by cDNA microarray technique relative to control
MCF7 [13] = experiment: Down regulation of ENST00000295859 gene expression in human MCF7 cells at IC50 after 48 hrs by cDNA microarray technique relative to control; procedure, shortened: as §1
MCF7 [14] = experiment: Down regulation of KIF3B gene expression in human MCF7 cells at IC50 after 48 hrs by cDNA microarray technique relative to control; procedure, shortened: as §1
MCF7 [15] = experiment: Upregulation of SMARCA1 gene expression in human MCF7 cells at IC50 after 48 hrs by cDNA microarray technique relative to control
HT-29 [16] = experiment: Down regulation of NBEA gene expression in human HT-29 cells at IC50 after 48 hrs by cDNA microarray technique relative to control
MCF7 [17] = experiment: Down regulation of OR8A1 gene expression in human MCF7 cells at IC50 after 48 hrs by cDNA microarray technique relative to control
HT-29 [18] = experiment: Upregulation of TUBB4 gene expression in human HT-29 cells at IC50 after 48 hrs by cDNA microarray technique relative to control
MCF7 [19] = experiment: Down regulation of CNIH3 gene expression in human MCF7 cells at IC50 after 48 hrs by cDNA microarray technique relative to control; procedure, shortened: as §2
HT-29 [20] = experiment: Down regulation of OR4K15 gene expression in human HT-29 cells at IC50 after 48 hrs by cDNA microarray technique relative to control
HT-29 [21] = experiment: Down regulation of PYCRL gene expression in human HT-29 cells at IC50 after 48 hrs by cDNA microarray technique relative to control
HT-29 [22] = experiment: Down regulation of IL26 gene expression in human HT-29 cells at IC50 after 48 hrs by cDNA microarray technique relative to control; procedure, shortened: as §1
HT-29 [23] = experiment: Down regulation of PRO1855 gene expression in human HT-29 cells at IC50 after 48 hrs by cDNA microarray technique relative to control
HT-29 [24] = experiment: Down regulation of SOCS4 gene expression in human HT-29 cells at IC50 after 48 hrs by cDNA microarray technique relative to control
HT-29 [25] = experiment: Down regulation of LMNB1 gene expression in human HT-29 cells at IC50 after 48 hrs by cDNA microarray technique relative to control; procedure, shortened: as §1
HT-29 [26] = experiment: Down regulation of PP1201 gene expression in human HT-29 cells at IC50 after 48 hrs by cDNA microarray technique relative to control
MCF7 [27] = experiment: Down regulation of ZNF354A gene expression in human MCF7 cells at IC50 after 48 hrs by cDNA microarray technique relative to control
MCF7 [28] = experiment: Upregulation of CALM1 gene expression in human MCF7 cells at IC50 after 48 hrs by cDNA microarray technique relative to control
HT-29 [29] = experiment: Down regulation of KELCHL gene expression in human HT-29 cells at IC50 after 48 hrs by cDNA microarray technique relative to control; procedure, shortened: as §1
MCF7 [30] = experiment: Upregulation of RHOH gene expression in human MCF7 cells at IC50 after 48 hrs by cDNA microarray technique relative to control
MCF7 [31] = experiment: Upregulation of GALNT13 gene expression in human MCF7 cells at IC50 after 48 hrs by cDNA microarray technique relative to control
HT-29 [32] = experiment: Down regulation of PRP19 gene expression in human HT-29 cells at IC50 after 48 hrs by cDNA microarray technique relative to control

COC(CN(c1ccccc1CO)S(=O)(=O)c1ccccc1[N+](=O)[O-])n1cnc2ncnc(Cl)c21 (racemic)
fold change (FC) (HT-29 [1]): -2.51 | fold change (FC) (HT-29 [2]): -2.02 | fold change (FC) (HT-29 [3]): -2.05 | fold change (FC) (MCF7 [4]): -2.48 | fold change (FC) (HT-29 [5]): -3.52 | fold change (FC) (MCF7 [6]): -2.17 | fold change (FC) (HT-29 [7]): -2.64 | fold change (FC) (HT-29 [8]): -2.1 | fold change (FC) (MCF7 [9]): -2.07 | fold change (FC) (MCF7 [10]): -2.2 | fold change (FC) (MCF7 [11]): 4.22 | fold change (FC) (MCF7 [12]): -2.45 | fold change (FC) (MCF7 [13]): -2.27 | fold change (FC) (MCF7 [14]): -2.14 | fold change (FC) (MCF7 [15]): 2.91 | fold change (FC) (HT-29 [16]): -2.89

O=C(OCC1c2ccccc2-c2ccccc21)N1CC(n2cnc3c(Cl)ncnc32)OCc2ccccc21 (racemic)
fold change (FC) (MCF7 [17]): -3.03 | fold change (FC) (HT-29 [18]): 3.23 | fold change (FC) (MCF7 [19]): -3.32 | fold change (FC) (HT-29 [20]): -3.6 | fold change (FC) (HT-29 [21]): -2.36 | fold change (FC) (HT-29 [22]): -2.22 | fold change (FC) (HT-29 [23]): -2 | fold change (FC) (HT-29 [24]): -2 | fold change (FC) (HT-29 [25]): -3 | fold change (FC) (HT-29 [26]): -2.04 | fold change (FC) (MCF7 [27]): -2.05 | fold change (FC) (MCF7 [28]): 2.99 | fold change (FC) (HT-29 [29]): -2.02 | fold change (FC) (MCF7 [30]): 2.2 | fold change (FC) (MCF7 [31]): 3.23 | fold change (FC) (HT-29 [32]): -3.33
